In brackets after ≈: the same amount, converted by molar mass.
How the values were obtained:
Assay type in all cases: functional
Staphylococcus aureus [1] = assay: Antimicrobial activity against daptomycin-nonsusceptible Staphylococcus aureus by microdilution method
In short: (§1)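 MIC by broth microdilution in cation-adjusted Mueller-Hinton broth, following CLSI guidelines; antibiotic powders reconstituted per CLSI. Read visually as the lowest drug concentration well with no visible growth. S. aureus ATCC 29213 and E. faecalis ATCC 29212 served as control strains. CA-MRSA: hospital patients culture-positive within 48 h of admission. DNSSA: patient blood isolates. VISA: obtained from the NARSA program.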

Staphylococcus aureus [2] = assay: Bactericidal activity against vancomycin-intermediate Staphylococcus aureus assessed as antibiotic concentration that reduced the number of viable cells by =>99.9% by colony count method; settings: for MBC: Staphylococcus aureus
In short: (§2)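 MBC per CLSI guidelines. It was taken as the antibiotic concentration giving ≥99.9% reduction in viable cells, based on colony counts from the growth control well and rejection values from Pearson's tables.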

Staphylococcus aureus [3] = assay: Antimicrobial activity against community-acquired methicillin-resistant Staphylococcus aureus by microdilution method; in short: as §1
Staphylococcus aureus [4] = assay: Antimicrobial activity against vancomycin intermediate Staphylococcus aureus NRS-403 expressing SCCmec type 2 element by microdilution method; in short: as §1
Staphylococcus aureus [5] = assay: Antimicrobial activity against vancomycin intermediate Staphylococcus aureus NRS-22 expressing SCCmec type 2 element by microdilution method; in short: as §1
Staphylococcus aureus [6] = assay: Antimicrobial activity against vancomycin-intermediate Staphylococcus aureus assessed as susceptible isolates by microdilution method
In short: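 CLSI broth microdilution in cation-adjusted Mueller-Hinton broth. MIC is the lowest concentration well with no visible growth, read by eye. Isolates were classed susceptible from CLSI breakpoints. S. aureus ATCC 29213 and E. faecalis ATCC 29212 were used as MIC control strains.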

Staphylococcus aureus [7] = assay: Antimicrobial activity against vancomycin resistant Staphylococcus aureus VRS-9 expressing SCCmec type 2 element by microdilution method
In short: (§3)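 Broth microdilution per CLSI in cation-adjusted Mueller-Hinton broth. Antibiotic powders were reconstituted per CLSI. The MIC was read visually as the lowest drug concentration with no visible growth. S. aureus ATCC 29213 and E. faecalis ATCC 29212 served as control strains. VISA and VRSA isolates came from the NARSA program.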

Staphylococcus aureus [8] = assay: Antimicrobial activity against vancomycin intermediate Staphylococcus aureus NRS-68 expressing SCCmec type 2 element by microdilution method; in short: as §1
Staphylococcus aureus [9] = assay: Antimicrobial activity against vancomycin resistant Staphylococcus aureus VRS-8 expressing SCCmec element by microdilution method; in short: as §3
Staphylococcus aureus [10] = assay: Antimicrobial activity against daptomycin-nonsusceptible Staphylococcus aureus assessed as susceptible isolates by microdilution method
In short: (§4)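 MICs by CLSI broth microdilution in cation-adjusted Mueller-Hinton broth, read visually as the lowest concentration with no visible growth. Percentages of susceptible or resistant isolates assigned using CLSI breakpoints. Isolates: CA-MRSA (n = 92, positive within 48 h of admission) and DNSSA (n = 7, blood).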

Staphylococcus aureus [11] = assay: Antimicrobial activity against vancomycin intermediate Staphylococcus aureus NRS-19 expressing SCCmec type 2 element by microdilution method; in short: as §1
Staphylococcus aureus [12] = assay: Antimicrobial activity against vancomycin intermediate Staphylococcus aureus NRS-402 expressing SCCmec type 2 element by microdilution method; in short: as §1
Staphylococcus aureus [13] = assay: Antimicrobial activity against vancomycin resistant Staphylococcus aureus VRS-7 expressing SCCmec element by microdilution method; in short: as §3
Staphylococcus aureus [14] = assay: Antimicrobial activity against vancomycin intermediate Staphylococcus aureus NRS-17 expressing SCCmec type 2 element by microdilution method; in short: as §1
Staphylococcus aureus [15] = assay: Antimicrobial activity against vancomycin intermediate Staphylococcus aureus NRS-27 expressing SCCmec type 2 element by microdilution method; in short: as §1
Staphylococcus aureus [16] = assay: Bactericidal activity against daptomycin-nonsusceptible Staphylococcus aureus assessed as antibiotic concentration that reduced the number of viable cells by =>99.9% by colony count method; in short: as §2
Staphylococcus aureus [17] = assay: Antimicrobial activity against vancomycin intermediate Staphylococcus aureus NRS-73 expressing SCCmec type 4d element by microdilution method; in short: as §1
Staphylococcus aureus [18] = assay: Bactericidal activity against community-acquired methicillin-resistant Staphylococcus aureus assessed as antibiotic concentration that reduced the number of viable cells by =>99.9% by colony count method; settings: for MBC: Staphylococcus aureus
In short: (§5)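 MBC per CLSI following microdilution in cation-adjusted Mueller-Hinton broth. Defined as the concentration giving ≥99.9% reduction in viable cells, judged from colony counts of the growth control well against Pearson rejection-value tables. CA-MRSA isolates were hospital patients' isolates with positive MRSA culture within 48 h of admission.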

Staphylococcus aureus [19] = assay: Antimicrobial activity against vancomycin intermediate Staphylococcus aureus NRS-26 expressing SCCmec type 2 element by microdilution method; in short: as §1
Staphylococcus aureus [20] = assay: Bactericidal activity against vancomycin-resistant Staphylococcus aureus assessed as antibiotic concentration that reduced the number of viable cells by =>99.9% by colony count method; settings: for MBC: Staphylococcus aureus; in short: as §5
Staphylococcus aureus [21] = assay: Antimicrobial activity against vancomycin intermediate Staphylococcus aureus NRS-118 expressing SCCmec type 1 element by microdilution method; in short: as §1
Staphylococcus aureus [22] = assay: Antimicrobial activity against vancomycin-resistant Staphylococcus aureus by microdilution method; in short: as §3
Staphylococcus aureus [23] = assay: Antimicrobial activity against vancomycin-intermediate Staphylococcus aureus by microdilution method; in short: as §3
Staphylococcus aureus [24] = assay: Antimicrobial activity against vancomycin intermediate Staphylococcus aureus NRS-404 expressing SCCmec type 2 element by microdilution method; in short: as §1
Staphylococcus aureus [25] = assay: Antimicrobial activity against community-acquired methicillin-resistant Staphylococcus aureus assessed as susceptible isolates by microdilution method; in short: as §4
Staphylococcus aureus [26] = assay: Antimicrobial activity against vancomycin resistant Staphylococcus aureus VRS-3 expressing SCCmec type 4 element by microdilution method; in short: as §3
Staphylococcus aureus [27] = assay: Antimicrobial activity against vancomycin-intermediate Staphylococcus aureus assessed as resistant isolates by microdilution method
In short: (§6)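 CLSI broth microdilution MICs in cation-adjusted Mueller-Hinton broth, read visually as the lowest concentration with no visible growth. Percent of isolates classed susceptible or resistant was assigned using CLSI breakpoints.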

Staphylococcus aureus [28] = assay: Antimicrobial activity against vancomycin-resistant Staphylococcus aureus assessed as susceptible isolates by microdilution method; in short: as §6
Staphylococcus aureus [29] = assay: Antimicrobial activity against vancomycin resistant Staphylococcus aureus VRS-5 expressing SCCmec type 2 element by microdilution method; in short: as §3
Staphylococcus aureus [30] = assay: Antimicrobial activity against vancomycin resistant Staphylococcus aureus VRS-4 expressing SCCmec type 4 element by microdilution method; in short: as §3
Staphylococcus aureus [31] = assay: Antimicrobial activity against vancomycin intermediate Staphylococcus aureus NRS-3 expressing SCCmec type 2 element by microdilution method; in short: as §1
Staphylococcus aureus [32] = assay: Antimicrobial activity against vancomycin-resistant Staphylococcus aureus assessed as resistant isolates by microdilution method; in short: as §6
Staphylococcus aureus [33] = assay: Antimicrobial activity against vancomycin resistant Staphylococcus aureus VRS-10 expressing SCCmec type 2 element by microdilution method; in short: as §3
Staphylococcus aureus [34] = assay: Antimicrobial activity against community-acquired methicillin-resistant Staphylococcus aureus assessed as resistant isolates by microdilution method; in short: as §4
Staphylococcus aureus [35] = assay: Antimicrobial activity against vancomycin resistant Staphylococcus aureus VRS-2 expressing SCCmec type 2 element by microdilution method; in short: as §3
Staphylococcus aureus [36] = assay: Antimicrobial activity against daptomycin-nonsusceptible Staphylococcus aureus assessed as resistant isolates by microdilution method; in short: as §4
Staphylococcus aureus [37] = assay: Antimicrobial activity against vancomycin resistant Staphylococcus aureus VRS-6 expressing SCCmec type 2 element by microdilution method; in short: as §3
Staphylococcus aureus [38] = assay: Antimicrobial activity against vancomycin resistant Staphylococcus aureus VRS-1 expressing SCCmec type 2 element by microdilution method; in short: as §3

CC(=O)NC[C@H]1CN(c2ccc(N3CCOCC3)c(F)c2)C(=O)O1 [LINEZOLID]
MIC (Staphylococcus aureus [1]): 1 µg/mL (≈ 2.96 µM)
MIC50 (Staphylococcus aureus [1]; Staphylococcus aureus): 2 µg/mL (≈ 5.93 µM)
MIC (Staphylococcus aureus [1]; Staphylococcus aureus, read-out: MIC): 1.48 µg/mL (≈ 4.39 µM)
MBC50 (Staphylococcus aureus [2]): 4 µg/mL (≈ 11.9 µM)
MBC90 (Staphylococcus aureus [2]): >8 µg/mL
MBC (Staphylococcus aureus [2]): > 1 µg/mL
MIC50 (Staphylococcus aureus [3]): 2 µg/mL (≈ 5.93 µM)
MIC90 (Staphylococcus aureus [3]): 2 µg/mL (≈ 5.93 µM)
MIC (Staphylococcus aureus [4]): 1 µg/mL (≈ 2.96 µM)
MIC (Staphylococcus aureus [5]): 1 µg/mL (≈ 2.96 µM)
Activity (Staphylococcus aureus [6]): 100%
MIC (Staphylococcus aureus [7]): 1 µg/mL (≈ 2.96 µM)
MIC (Staphylococcus aureus [8]): 1 µg/mL (≈ 2.96 µM)
MIC (Staphylococcus aureus [9]): 1 µg/mL (≈ 2.96 µM)
Activity (Staphylococcus aureus [10]): 100%
MIC (Staphylococcus aureus [11]): 1 µg/mL (≈ 2.96 µM)
MIC (Staphylococcus aureus [12]): 0.5 µg/mL (≈ 1.48 µM)
MIC (Staphylococcus aureus [13]): 1 µg/mL (≈ 2.96 µM)
MIC (Staphylococcus aureus [14]): 1 µg/mL (≈ 2.96 µM)
MIC (Staphylococcus aureus [15]): 1 µg/mL (≈ 2.96 µM)
MBC50 (Staphylococcus aureus [16]): >8 µg/mL
MIC (Staphylococcus aureus [17]): 1 µg/mL (≈ 2.96 µM)
MBC (Staphylococcus aureus [18]): > 4 µg/mL
MIC (Staphylococcus aureus [19]): 1 µg/mL (≈ 2.96 µM)
MBC (Staphylococcus aureus [20]): > 8 µg/mL
MIC (Staphylococcus aureus [21]): 1 µg/mL (≈ 2.96 µM)
MIC50 (Staphylococcus aureus [22]): 2 µg/mL (≈ 5.93 µM)
MIC90 (Staphylococcus aureus [22]): 2 µg/mL (≈ 5.93 µM)
MIC50 (Staphylococcus aureus [23]): 2 µg/mL (≈ 5.93 µM)
MIC90 (Staphylococcus aureus [23]): 2 µg/mL (≈ 5.93 µM)

CN[C@H](CC(C)C)C(=O)N[C@H]1C(=O)N[C@@H](CC(N)=O)C(=O)N[C@H]2C(=O)N[C@H]3C(=O)N[C@H](C(=O)N[C@H](C(=O)O)c4cc(O)cc(O)c4-c4cc3ccc4O)[C@H](O)c3ccc(c(Cl)c3)Oc3cc2cc(c3O[C@@H]2O[C@H](CO)[C@@H](O)[C@H](O)[C@H]2O[C@H]2C[C@](C)(N)[C@H](O)[C@H](C)O2)Oc2ccc(cc2Cl)[C@H]1O [VANCOMYCIN]
MIC (Staphylococcus aureus [24]): 8 µg/mL (≈ 5.52 µM)
Activity (Staphylococcus aureus [25]): 100%
MIC (Staphylococcus aureus [26]): 32 µg/mL (≈ 22.1 µM)
Activity (Staphylococcus aureus [27]): 0%
Activity (Staphylococcus aureus [28]): 0%
MIC (Staphylococcus aureus [29]): > 64 µg/mL
MIC50 (Staphylococcus aureus [1]; Staphylococcus aureus): 2 µg/mL (≈ 1.38 µM)
MBC50 (Staphylococcus aureus [2]): 4 µg/mL (≈ 2.76 µM)
MBC90 (Staphylococcus aureus [2]): 8 µg/mL (≈ 5.52 µM)
MBC (Staphylococcus aureus [2]): 1 µg/mL (≈ 0.69 µM)
MIC50 (Staphylococcus aureus [3]): 1 µg/mL (≈ 0.69 µM)
MIC90 (Staphylococcus aureus [3]): 1 µg/mL (≈ 0.69 µM)
MIC (Staphylococcus aureus [30]): > 64 µg/mL
Activity (Staphylococcus aureus [6]): 13%
MIC (Staphylococcus aureus [7]): > 64 µg/mL
MIC (Staphylococcus aureus [9]): > 64 µg/mL
Activity (Staphylococcus aureus [10]): 100%
MIC (Staphylococcus aureus [31]): 8 µg/mL (≈ 5.52 µM)
Activity (Staphylococcus aureus [32]): 100%
MIC (Staphylococcus aureus [33]): > 64 µg/mL
Activity (Staphylococcus aureus [34]): 0%
MIC (Staphylococcus aureus [12]): 8 µg/mL (≈ 5.52 µM)
MIC (Staphylococcus aureus [13]): > 64 µg/mL
MIC (Staphylococcus aureus [14]): 8 µg/mL (≈ 5.52 µM)
MIC (Staphylococcus aureus [35]): 32 µg/mL (≈ 22.1 µM)
MBC50 (Staphylococcus aureus [16]): 2 µg/mL (≈ 1.38 µM)
MBC (Staphylococcus aureus [16]; Staphylococcus aureus, read-out: MBC): 2 µg/mL (≈ 1.38 µM)
MBC50 (Staphylococcus aureus [18]): 1 µg/mL (≈ 0.69 µM)
MBC90 (Staphylococcus aureus [18]): 1 µg/mL (≈ 0.69 µM)
MBC (Staphylococcus aureus [18]): 0.5 µg/mL (≈ 0.345 µM)
Activity (Staphylococcus aureus [36]): 0%
MBC50 (Staphylococcus aureus [20]): >64 µg/mL
MBC90 (Staphylococcus aureus [20]): >64 µg/mL
MBC (Staphylococcus aureus [20]): > 64 µg/mL
MIC (Staphylococcus aureus [21]): 8 µg/mL (≈ 5.52 µM)
MIC (Staphylococcus aureus [37]): > 64 µg/mL
MIC50 (Staphylococcus aureus [22]): > 64 µg/mL
MIC90 (Staphylococcus aureus [22]): > 64 µg/mL
MIC (Staphylococcus aureus [38]): > 64 µg/mL
MIC50 (Staphylococcus aureus [23]): 4 µg/mL (≈ 2.76 µM)
MIC90 (Staphylococcus aureus [23]): 8 µg/mL (≈ 5.52 µM)

Source: ChEMBL document CHEMBL1275598, “In vitro activity of ceftaroline against community-associated methicillin-resistant, vancomycin-intermediate, vancomycin-resistant, and daptomycin-nonsusceptible Staphylococcus aureus isolates” (2010)
